Assay [1] concerns the target T1, Peroxisome proliferator-activated receptor gamma (Homo sapiens) (UniProt P37231).
T1 sequence (whole entry): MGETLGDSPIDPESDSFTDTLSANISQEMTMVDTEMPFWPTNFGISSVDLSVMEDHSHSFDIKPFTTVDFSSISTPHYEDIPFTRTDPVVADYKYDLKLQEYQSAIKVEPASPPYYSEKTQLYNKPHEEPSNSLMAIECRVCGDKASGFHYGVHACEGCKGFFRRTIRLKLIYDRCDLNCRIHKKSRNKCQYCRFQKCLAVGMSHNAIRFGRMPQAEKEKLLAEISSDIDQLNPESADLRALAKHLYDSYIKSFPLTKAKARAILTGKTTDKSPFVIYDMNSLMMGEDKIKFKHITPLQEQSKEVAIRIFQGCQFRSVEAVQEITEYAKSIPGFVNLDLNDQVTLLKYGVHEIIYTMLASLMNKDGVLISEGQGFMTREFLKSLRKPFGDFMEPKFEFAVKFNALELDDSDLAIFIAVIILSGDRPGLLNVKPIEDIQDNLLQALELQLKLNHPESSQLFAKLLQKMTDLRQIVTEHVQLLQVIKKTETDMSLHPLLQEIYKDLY
Kind of assay: Transactivation of human PPARgamma expressed in human MCF7 cells harboring pPPRE3-tk-luc reporter at 10 uM after 24 hrs by luciferase reporter gene assay relative to control. Format: cell-based. Put shortly: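 MCF-7 cells transfected with a pPPRE3tk-luc reporter are exposed to compound (10μM) for 24 h. Luciferase activity is normalized to β-Gal activity and expressed as fold induction over a solvent control set to 1. Three independent experiments are run, each with duplicate transfections. Values are mean ± s.e.m.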

The species entered for assay [2] is Rattus norvegicus. Briefly: Blocking activity at AT1 receptor in rat aortic vascular smooth muscle cells assessed as inhibition of angiotensin-2-induced calcium flux at 10 uM preincubated for 20 mins followed by angiotensin-2 addition by Fura-2-AM dye based scanning fluorometric method relative to control. Put shortly: (§1)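 Rat aortic smooth muscle cells. Angiotensin II-mediated intracellular calcium release is followed by fluorescence. A first screen is run at a single concentration. Compounds that pass are retested at various concentrations to derive IC50, with losartan tested in each experiment. Values are expressed as the ratio of the compound's IC50 to losartan's IC50.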
On the technique in general: Calcium assays in cells follow changes in intracellular calcium, usually with a dye or a luminescent sensor.

The species entered for assay [3] is Rattus norvegicus. Kind of assay: Ratio of test compound IC50 to losartan IC50 for bocking activity at AT1 receptor in rat aortic vascular smooth muscle cells assessed as inhibition of angiotensin-2-induced calcium flux. Put shortly: as §1
The subject of assay [4] is Rattus norvegicus. Kind of assay: Antihypertensive activity in angiotensin 2-induced Wistar rat hypertensive model assessed as reduction in angiotensin 2-induced mean arterial pressure at 6 x 10^-5mol/kg, iv. Format: functional, organism-based. The gist of the method: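 Adult male Wistar rats; angiotensin II given as i.v. bolus at 10-10 mol/kg, with no pretreatment or after i.v. pretreatment at 6.10−5 mol/kg. Read-out is the change in mean arterial pressure in mm Hg, reported as mean ± sem.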

The structures appear in SMILES notation. Active and inactive are the calls of the source. The calls are words filed in the database; no cut-off is given here.

On to `CCCc1nc2c(C)cc(-c3nc4ccccc4n3C)cc2n1Cc1ccc(-c2ccccc2C(=O)O)cc1`, for which the outcome in assay [1] was Active.

What is called inhibition is the drop in the measured response relative to a control, in per cent. `Cc1c(C)c2c(c(C)c1OCc1ccc(-c3ccccc3C(=O)O)cc1)CCC(C)(COc1ccc(CC3SC(=O)NC3=O)cc1)O2` (configuration not stated): the outcome in assay [1] was Active. Also, the inhibition result in assay [2] was “inactive”.

With `CCCCc1nc(Cl)c(/C=C/C(=O)Oc2ccc(CC3SC(=O)NC3=O)cc2)n1Cc1ccc(-c2ccccc2-c2nn[nH]n2)cc1` (configuration not stated), in assay [1], the result was Active. Besides, the inhibition in assay [2] was above 50%. The Ratio IC50 in assay [3] came to 3.2.

For the molecule `COC(=O)c1ccccc1N[C@@H](Cc1ccc(OCC2(C)CCc3c(C)c(O)c(C)c(C)c3O2)cc1)C(=O)O` (some centres not stated), in assay [1], the result was Active.

Turning to `O=C1NC(=O)C(Cc2ccc(OCc3cn(Cc4ccc(-c5ccccc5C(=O)O)cc4)nn3)cc2)S1` (configuration not stated), the outcome in assay [1] was inactive. Also, in assay [2], the inhibition entry was “inactive”.

As to `CCCCc1nc(CCCOc2ccc(CC3SC(=O)NC3=O)cc2)cn1Cc1ccc(-c2ccccc2C(=O)O)cc1` (configuration not stated), the outcome in assay [1] was Active. Besides, the inhibition in assay [2] was above 50%. Further, in assay [3], the Ratio IC50 amounted to 16.2.

With `CC(C)(C)OC(=O)c1ccccc1-c1ccc(Cn2cc(COc3ccc(CC4SC(=O)NC4=O)cc3)nn2)cc1` (configuration not stated), in assay [1], the result was Active.

For the molecule `CC(C)(C)OC(=O)c1ccccc1-c1ccc(Cn2cc(CCOc3ccc(CC4SC(=O)NC4=O)cc3)nn2)cc1` (configuration not stated), in assay [1], the outcome was Active.

Regarding `Cc1c(C)c2c(c(C)c1OCc1ccc(-c3ccccc3C(=O)O)cc1)CCC(C)(COc1ccc(/C=C3\SC(=O)NC3=O)cc1)O2` (configuration not stated), the result in assay [1] was Active.

Regarding `CCCCc1c(COc2ccc(CC3SC(=O)NC3=O)cc2)nnn1Cc1ccc(-c2ccccc2C(=O)O)cc1` (configuration not stated), the result in assay [1] was Active. The inhibition result in assay [2] was “inactive”.

In the case of `Cc1c(C)c2c(c(C)c1OCc1ccc(-c3ccccc3C(=O)OC(C)(C)C)cc1)CCC(C)(COc1ccc(/C=C3\SC(=O)NC3=O)cc1)O2` (configuration not stated), the outcome in assay [1] was Active.

Regarding `O=C1NC(=O)C(Cc2ccc(OCCc3cn(Cc4ccc(-c5ccccc5C(=O)O)cc4)nn3)cc2)S1` (configuration not stated), the result in assay [1] was inactive. Also, the inhibition entry in assay [2] is “inactive”.

Regarding `CCCCc1nc(COc2ccc(CC3SC(=O)NC3=O)cc2)cn1Cc1ccc(-c2ccccc2C(=O)O)cc1` (configuration not stated), in assay [1], the result was Active. In assay [2], the inhibition was above 50%. The Ratio IC50 in assay [3] is 5.

On to `CCCCc1nc(Cl)c(CCCOc2ccc(CC3SC(=O)NC3=O)cc2)n1Cc1ccc(-c2ccccc2-c2nn[nH]n2)cc1` (configuration not stated), for which, in assay [1], the result was inactive. The inhibition in assay [2] is above 50%. The Ratio IC50 in assay [3] came out at 0.4.

Take `COC(=O)c1ccccc1N[C@@H](Cc1ccc(OCC2(C)CCc3c(C)c(OCc4ccc(-c5ccccc5C(=O)O)cc4)c(C)c(C)c3O2)cc1)C(=O)O` (some centres not stated): the result in assay [1] was Active. The inhibition entry in assay [2] is “inactive”.

Turning to `CCCCCS(=O)(=O)NC(=O)/C=C/c1c(Cl)nc(CCCC)n1Cc1ccc(-c2ccccc2-c2nn[nH]n2)cc1`, the result in assay [1] was Active. For the same molecule, the inhibition in assay [2] is above 50%. Also, the Ratio IC50 in assay [3] stood at 11.1.

For `CCCCc1ncc(CCCOc2ccc(CC3SC(=O)NC3=O)cc2)n1Cc1ccc(-c2ccccc2-c2nn[nH]n2)cc1` (configuration not stated), in assay [1], the result was inactive. In addition, the inhibition in assay [2] is above 50%. Further, the Ratio IC50 in assay [3] was 1.1.

`CCCCc1nc(Cl)c(COc2ccc(CC3SC(=O)NC3=O)cc2)n1Cc1ccc(-c2ccccc2-c2nn[nH]n2)cc1` (configuration not stated): the outcome in assay [1] was inactive. In addition, the inhibition in assay [2] is above 50%. For the same molecule, in assay [3], the Ratio IC50 came out at 6.3. In addition, in assay [4], the outcome was Active.

`CCCCc1nc(Cl)c(/C=C/C(=O)Oc2ccc(C[C@H](Nc3ccccc3C(=O)OC)C(=O)O)cc2)n1Cc1ccc(-c2ccccc2-c2nn[nH]n2)cc1`: the outcome in assay [1] was Active. Further, the inhibition in assay [2] is above 50%. In addition, in assay [3], the Ratio IC50 was found to be 3.8.

Regarding `CCCCc1nc(Cl)c(CO)n1Cc1ccc(-c2ccccc2-c2nnn[nH]2)cc1`, the result in assay [1] was inactive. Besides, in assay [2], the inhibition amounted to 78%. Besides, the result in assay [4] was Active.

For `CCCCc1nc(Cl)c(COc2ccc(/C=C3\SC(=O)NC3=O)cc2)n1Cc1ccc(-c2ccccc2-c2nn[nH]n2)cc1`, the outcome in assay [1] was inactive. Further, the inhibition in assay [2] was below 50%.

`CCCCCCCCCCCCOCc1c(Cl)nc(CCCC)n1Cc1ccc(-c2ccccc2-c2nn[nH]n2)cc1`: in assay [1], the result was Active. Also, the inhibition in assay [2] was above 50%. Further, the Ratio IC50 in assay [3] amounted to 43.2.

With `O=C1NC(=O)C(Cc2ccc(OCc3cn(Cc4ccc(-c5ccccc5C(=O)O)cc4)cn3)cc2)S1` (configuration not stated), the result in assay [1] was inactive. The inhibition in assay [2] was above 50%. Also, the Ratio IC50 in assay [3] amounted to 3.4.

These data come from ChEMBL document CHEMBL4270651, “Synthesis and evaluation of new designed multiple ligands directed towards both peroxisome proliferator-activated receptor-γ and angiotensin II type 1 receptor” (Eur J Med Chem, 2018).
